Values after ≈ are worked out from the molar mass of the structure shown. Active and inactive are the calls of the source. The calls are words filed in the database; no cut-off is given here.
Assays:
[1] = system: Enterococcus faecalis; assay: Antimicrobial activity against vancomycin-susceptible Enterococcus faecalis ATCC 29212 assessed as bacterial growth inhibitions by CLSI protocol based microdilution method
[2] = system: Staphylococcus aureus; assay: Antimicrobial activity against methicillin-resistant Staphylococcus aureus ATCC 33591 assessed as bacterial growth inhibitions by CLSI protocol based microdilution method; type: functional
[3] = system: Staphylococcus aureus; assay: Antimicrobial activity against methicillin-resistant Staphylococcus aureus ATCC 700699 assessed as bacterial growth inhibitions by CLSI protocol based microdilution method; type: functional
[4] = system: Staphylococcus aureus; assay: Antimicrobial activity against antibiotic-resistant Staphylococcus aureus BM-2312 assessed as bacterial growth inhibitions by CLSI protocol based microdilution method; type: functional
[5] = system: Bacillus subtilis; assay: Antimicrobial activity against Bacillus subtilis ATCC 6623 assessed as bacterial growth inhibitions by CLSI protocol based microdilution method; type: functional
Method in brief: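 Broth microdilution starting at 50 µg/ml with 2-fold serial dilutions; run in triplicate.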

[6] = system: Staphylococcus epidermidis; assay: Antimicrobial activity against methicillin-resistant Staphylococcus epidermidis ATCC 700296 assessed as bacterial growth inhibitions by CLSI protocol based microdilution method; type: functional
[7] = system: Staphylococcus aureus; assay: Antimicrobial activity against methicillin-susceptible Staphylococcus aureus ATCC 25923 assessed as bacterial growth inhibitions by CLSI protocol based microdilution method; type: functional
[8] = system: Staphylococcus aureus; assay: Antimicrobial activity against methicillin-resistant Staphylococcus aureus ATCC 33592 assessed as bacterial growth inhibitions by CLSI protocol based microdilution method; type: functional
[9] = system: Enterococcus faecium; assay: Antimicrobial activity against vancomycin-resistant Enterococcus faecium ATCC 700221 assessed as bacterial growth inhibitions by CLSI protocol based microdilution method; type: functional

Row | Compound | MIC [1] | MIC [2] [µg/mL] | MIC [3] [µg/mL] | MIC [4] [µg/mL] | MIC [5] [µg/mL] | MIC [6] [µg/mL] | MIC [7] [µg/mL] | MIC [8] [µg/mL] | MIC [9]
1 | O=C(O)c1ccc(-n2cc(CNc3cc(Cl)ccc3Cl)c(-c3ccc(C(F)(F)F)cc3)n2)cc1 | 3.12 µg/mL (≈ 6.16 µM) | 0.78 (≈ 1.54 µM) | 0.78 (≈ 1.54 µM) | 0.78 (≈ 1.54 µM) | 0.78 (≈ 1.54 µM) | 1.56 (≈ 3.08 µM) | 0.78 (≈ 1.54 µM) | 0.78 (≈ 1.54 µM) | 0.78 µg/mL (≈ 1.54 µM)
2 | O=C(O)c1ccc(-n2cc(CNc3ccc(Cl)c(C(F)(F)F)c3)c(-c3ccc(C(F)(F)F)cc3)n2)cc1 | 0.78 µg/mL (≈ 1.44 µM) | 0.78 (≈ 1.44 µM) | 0.78 (≈ 1.44 µM) | 0.78 (≈ 1.44 µM) | 0.78 (≈ 1.44 µM) | 0.78 (≈ 1.44 µM) | 0.78 (≈ 1.44 µM) | 0.78 (≈ 1.44 µM) | 0.78 µg/mL (≈ 1.44 µM)
3 | O=C(O)c1ccc(-n2cc(CNc3ccc(F)cc3)c(-c3ccc(C(F)(F)F)cc3)n2)cc1 | 25 µg/mL (≈ 54.9 µM) | 6.25 (≈ 13.7 µM) | 6.25 (≈ 13.7 µM) | 3.12 (≈ 6.85 µM) | 1.56 (≈ 3.43 µM) | 12.5 (≈ 27.4 µM) | 6.25 (≈ 13.7 µM) | 12.5 (≈ 27.4 µM) | 6.25 µg/mL (≈ 13.7 µM)
4 | O=C(O)c1ccc(-n2cc(CNc3ccc(F)c(Cl)c3F)c(-c3ccc(C(F)(F)F)cc3)n2)cc1 | 6.25 µg/mL (≈ 12.3 µM) | 1.56 (≈ 3.07 µM) | 1.56 (≈ 3.07 µM) | 1.56 (≈ 3.07 µM) | 0.78 (≈ 1.54 µM) | 1.56 (≈ 3.07 µM) | 1.56 (≈ 3.07 µM) | 1.56 (≈ 3.07 µM) | 1.56 µg/mL (≈ 3.07 µM)
5 | O=C(O)c1ccc(-n2cc(CNc3cc(Cl)cc(C(F)(F)F)c3)c(-c3ccc(C(F)(F)F)cc3)n2)cc1 | 6.25 µg/mL (≈ 11.6 µM) | 0.78 (≈ 1.44 µM) | 0.78 (≈ 1.44 µM) | 0.78 (≈ 1.44 µM) | 0.78 (≈ 1.44 µM) | 1.56 (≈ 2.89 µM) | 0.78 (≈ 1.44 µM) | 0.78 (≈ 1.44 µM) | 0.78 µg/mL (≈ 1.44 µM)
6 | O=C(O)c1ccc(-n2cc(CNc3cc(F)c(C(F)(F)F)c(F)c3)c(-c3ccc(C(F)(F)F)cc3)n2)cc1 | 12.5 µg/mL (≈ 23.1 µM) | 1.56 (≈ 2.88 µM) | 1.56 (≈ 2.88 µM) | 1.56 (≈ 2.88 µM) | 0.78 (≈ 1.44 µM) | 3.12 (≈ 5.76 µM) | 1.56 (≈ 2.88 µM) | 1.56 (≈ 2.88 µM) | 6.25 µg/mL (≈ 11.5 µM)
7 | NS(=O)(=O)c1ccc(NCc2cn(-c3ccc(C(=O)O)cc3)nc2-c2ccc(C(F)(F)F)cc2)cc1 | inactive | 50 (≈ 96.8 µM) | 0.39 (≈ 0.755 µM) | 50 (≈ 96.8 µM) | 50 (≈ 96.8 µM) | 50 (≈ 96.8 µM) | 50 (≈ 96.8 µM) | 50 (≈ 96.8 µM) | inactive
8 | O=C(O)c1ccc(-n2cc(CNc3cc(Br)cc(C(F)(F)F)c3)c(-c3ccc(C(F)(F)F)cc3)n2)cc1 | 0.78 µg/mL (≈ 1.33 µM) | 3.12 (≈ 5.34 µM) | 0.78 (≈ 1.33 µM) | 0.78 (≈ 1.33 µM) | 0.78 (≈ 1.33 µM) | 1.56 (≈ 2.67 µM) | 0.78 (≈ 1.33 µM) | 0.78 (≈ 1.33 µM) | 0.78 µg/mL (≈ 1.33 µM)
9 | O=C(O)c1ccc(-n2cc(CNc3ccc(Cl)c(Cl)c3)c(-c3ccc(C(F)(F)F)cc3)n2)cc1 |  | 0.78 (≈ 1.54 µM) | 1.56 (≈ 3.08 µM) | 0.78 (≈ 1.54 µM) | 0.78 (≈ 1.54 µM) |  | 0.78 (≈ 1.54 µM) | 0.78 (≈ 1.54 µM) | 0.78 µg/mL (≈ 1.54 µM)
10 | O=C(O)c1ccc(-n2cc(CNc3ccc(Br)c(Cl)c3F)c(-c3ccc(C(F)(F)F)cc3)n2)cc1 | 0.78 µg/mL (≈ 1.37 µM) |  |  |  |  |  |  |  | 
11 | O=C(O)c1ccc(-n2cc(CNc3ccc(Br)c(C(F)(F)F)c3)c(-c3ccc(C(F)(F)F)cc3)n2)cc1 |  | 0.78 (≈ 1.33 µM) | 3.12 (≈ 5.34 µM) | 3.12 (≈ 5.34 µM) | 3.12 (≈ 5.34 µM) | 12.5 (≈ 21.4 µM) | 3.12 (≈ 5.34 µM) | 3.12 (≈ 5.34 µM) | 0.78 µg/mL (≈ 1.33 µM)
12 | O=C(O)c1ccc(-n2cc(CNc3cc(F)c(C(F)(F)F)cc3F)c(-c3ccc(C(F)(F)F)cc3)n2)cc1 | 1.56 µg/mL (≈ 2.88 µM) | 0.78 (≈ 1.44 µM) | 0.78 (≈ 1.44 µM) | 0.78 (≈ 1.44 µM) | 0.78 (≈ 1.44 µM) |  | 0.78 (≈ 1.44 µM) | 0.78 (≈ 1.44 µM) | 0.78 µg/mL (≈ 1.44 µM)
13 | O=C(O)c1ccc(-n2cc(CNc3cccc(Cl)c3F)c(-c3ccc(C(F)(F)F)cc3)n2)cc1 |  | 1.56 (≈ 3.18 µM) | 3.12 (≈ 6.37 µM) | 0.78 (≈ 1.59 µM) | 0.78 (≈ 1.59 µM) |  | 1.56 (≈ 3.18 µM) | 1.56 (≈ 3.18 µM) | 0.78 µg/mL (≈ 1.59 µM)
14 | O=C(O)c1ccc(-n2cc(CNc3ccc(F)c(F)c3)c(-c3ccc(C(F)(F)F)cc3)n2)cc1 | 12.5 µg/mL (≈ 26.4 µM) | 1.56 (≈ 3.3 µM) | 0.78 (≈ 1.65 µM) | 1.56 (≈ 3.3 µM) |  | 6.25 (≈ 13.2 µM) | 1.56 (≈ 3.3 µM) | 1.56 (≈ 3.3 µM) | 3.12 µg/mL (≈ 6.59 µM)

— ChEMBL document CHEMBL4814057, “4-4-(Anilinomethyl)-3-[4-(trifluoromethyl)phenyl]-1H-pyrazol-1-ylbenzoic acid derivatives as potent anti-gram-positive bacterial agents” (Eur J Med Chem, 2021)
